A short description of data set [1]: folding enthalpy; higher = less favourable; fluorescence melt of hairpins on a sequencing array, two-state fit. The note with it: sodium 0.088 M. Put shortly: (§1)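 To match UV melts, fitted temperatures were raised by 9.35 °C. These fits were bootstrapped two-state models that gave melting temperature and folding enthalpy, combined by inverse variance over four replicates. The input was normalised Cy3 fluorescence of library hairpins with annealed Cy3 and quencher oligos on a sequenced MiSeq flow cell, imaged in 50 mM Na-HEPES pH 8.0, 25 mM NaCl in 2.5 °C steps up to 60 °C.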

A short description of data set [2]: melting temperature; fluorescence melt of hairpins on a sequencing array, two-state fit, raised by 9.35 °C to match UV melts. To be noted: sodium 0.088 M. Put shortly:
as §1

Turning to GATCCCCTATGGGATC ((((((....)))))), the folding enthalpy in data set [1] was -36.9 kcal/mol. For the same sequence, the Tm in data set [2] was determined as 60.8 °C.
In the same order, the values of GTCTTCGGAAACGAAAAC ((.((((....)))).)) are -15.4 kcal/mol and 29.2 °C.
In the same order, the values of GCCAGGCGAAAGCCCGGC (((.(((....))).))) are -24.5 kcal/mol and 66.2 °C.
In the same order, the values of GCTGCGCGAAAGCCCTGC ((.(.((....)).).)) are -17.3 kcal/mol and 38.5 °C.
As to GGCTCCTCGAAAGAGGCC (((..(((....)))))), the folding enthalpy in data set [1] was -14 kcal/mol. Besides, the Tm in data set [2] is 39.5 °C.
Consider GAGGCGGGAAACCACCCC (.((.((....)).)).), for which the folding enthalpy in data set [1] is -13.6 kcal/mol. In addition, in data set [2], the Tm turned out to be 27.8 °C.
The like results for GCAGTCGAAAGACTATGC ((((((....)))..))) were, in that order, -17.8 kcal/mol and 46.2 °C.
For the sequence GCGATCGAAAGATATCGC ((((((....)))..))), the folding enthalpy in data set [1] is -29.2 kcal/mol. For the same sequence, the Tm in data set [2] came out at 47 °C.
GCTCTCGAAAGAGGTAGC ((((((....)))..))): the folding enthalpy in data set [1] is -25.4 kcal/mol. Also, the Tm in data set [2] was 38.4 °C.
The like results for GTTATCCGAAAGGAAAC (((.(((....)))))) were, in that order, -14.5 kcal/mol and 31.5 °C.
As for GGATACTCGAAAGAGTCC (((..(((....)))))), the folding enthalpy in data set [1] was -11.7 kcal/mol. The Tm in data set [2] stood at 32.6 °C.
In the same order, the values of GTGACCGAAAGGTTCAC ((((((....))).))) are -29.5 kcal/mol and 53 °C.
In the same order, the values of GACATAGGAAACTACGTC (((.(((....))).))) are -15.1 kcal/mol and 30 °C.
The like results for GCCCTCGGAAACGAGAGC ((.((((....)))).)) were, in that order, -27.2 kcal/mol and 49.1 °C.
Consider CCACAGAAATGTGG (((((....))))), for which, in data set [1], the folding enthalpy is -18.5 kcal/mol. Moreover, the Tm in data set [2] amounted to 50.5 °C.
For GCCTTCGAAAGAAAAGGC ((((((....)))..))), the folding enthalpy in data set [1] is -27.7 kcal/mol. Moreover, the Tm in data set [2] came to 45.7 °C.
In the case of GGGGAGCCGAAAGGCCCC (((..(((....)))))), the folding enthalpy in data set [1] is -13.2 kcal/mol. The Tm in data set [2] stood at 61.9 °C.
In the same order, the values of GTCCTAGGAAACTAGGGC (.(((((....))))).) are -32.9 kcal/mol and 49.4 °C.
The like results for GTTTTAGAAATAAAAC ((((((....)))))) were, in that order, -22.3 kcal/mol and 36.7 °C.
The like results for GCCCGTCGAAAGACGGC (((.(((....)))))) were, in that order, -10.7 kcal/mol and 63.6 °C.
In the case of GGTGAGCGAAAGCTAACC (((.(((....))).))), the folding enthalpy in data set [1] is -33.3 kcal/mol. In addition, in data set [2], the Tm is 55.5 °C.
GATCCATGAGTGGATC ((((((....)))))): in data set [1], the folding enthalpy was -35.3 kcal/mol. In data set [2], the Tm stood at 55 °C.
The like results for GGGTACGAAAGTAACCC ((((((....))).))) were, in that order, -26.9 kcal/mol and 54.3 °C.
GCTATGCGAAAGCACCGC ((..(((....)))..)): in data set [1], the folding enthalpy was -8.22 kcal/mol. Moreover, the Tm in data set [2] is 31.9 °C.
In the case of GCGAATTCGAAAGAACGC (((..(((....)))))), the folding enthalpy in data set [1] was -20.4 kcal/mol. For the same sequence, the Tm in data set [2] is 40.5 °C.
Regarding CGCTACGGAAACGTTGCG (((.(((....))).))), the folding enthalpy in data set [1] was -38.7 kcal/mol. In addition, the Tm in data set [2] is 56.3 °C.
The like results for GCCGAAGGAAACCTCGGC (((((.(....).))))) were, in that order, -34.6 kcal/mol and 54.6 °C.
In the same order, the values of GATGACGAAAGTCATC ((((((....)))))) are -36.3 kcal/mol and 67.4 °C.
In the same order, the values of GTCAGCGAAAGCTCGAC ((((((....))).))) are -19.8 kcal/mol and 48 °C.
Regarding GCCCTACGAAAGTACGGC (((.(((....))).))), the folding enthalpy in data set [1] is -27.3 kcal/mol. Moreover, the Tm in data set [2] came out at 46.2 °C.
For the sequence GGGCGCGGAAACACGCCC (((((.(....).))))), the folding enthalpy in data set [1] was -34 kcal/mol. Further, the Tm in data set [2] stood at 66.5 °C.
The like results for GAACCCGAAAGGGCGTTC ((((((....)))..))) were, in that order, -11.9 kcal/mol and 33.7 °C.
In the same order, the values of GGGAGTACGAAAGTACCC (((..(((....)))))) are -13.1 kcal/mol and 51.3 °C.
Turning to GAAACACGAAAGTGCTTC (((.(((....))).))), in data set [1], the folding enthalpy was -22.5 kcal/mol. The Tm in data set [2] turned out to be 43.8 °C.
Regarding GTTCACCGAAAGGTAAC (((.(((....)))))), the folding enthalpy in data set [1] is -16.3 kcal/mol. The Tm in data set [2] came to 36.3 °C.
The like results for GGGCCAGGAAACTGGTCC ((.((((....)))).)) were, in that order, -35 kcal/mol and 61.9 °C.
In the same order, the values of GGGGTATCGAAAGATCCC (((..(((....)))))) are -22.4 kcal/mol and 50.4 °C.
